The assay is described as follows: Displacement of [125I]TZDM from amyloid beta (1 to 40) aggregates after 2 hrs by gamma counting. A digest of the protocol:
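Competition binding against [125I]TZDM as radiolabeled standard, using Aβ1–40 aggregates; run in triplicate, results as mean ± SD.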

pKi: −log10 of the molar value.

Consider `COc1ccc(/C=C/C(=O)n2ccc3ccccc32)cc1`, for which the pKi is 7.56. Under `COc1ccc2c(ccn2C(=O)/C=C/c2ccccc2)c1` stands 7.17.

As usually defined, the pKi is −log10 of the Ki, conventionally taken in molar units.

The values above are taken from ChEMBL document CHEMBL1828568, “Novel imaging agents for β-amyloid plaque based on the N-benzoylindole core” (Bioorg Med Chem Lett, 2011).
